Several values for one entry are separate records, joined by “and”; a condition that tells them apart may be missing. Equal entries are not always repeated. Activity calls are given as the source filed them. The rule behind the calls is not given here.
Key:
Rattus norvegicus [1] = assay: Antihypertensive activity in spontaneously hypertensive rats was measured as average blood pressure at 100 mg/kg, p.o. after 4 hours of postdose-2; type: functional; conditions: route oral
Summary of the method: (§1)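 Spontaneously hypertensive rats aged 12 to 16 weeks, in groups of five with systolic pressure of 170 mmHg or more. Oral dosing as a solution or suspension in 0.25% methylcellulose, 5 mL/kg, with a vehicle control group. Tail-cuff systolic pressure was read predose and 4 and 24 h after each of two doses. Values were compared with predose by Student's t test.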

Rattus norvegicus [2] = assay: Antihypertensive activity in spontaneously hypertensive rats was measured as average blood pressure at 100 mg/kg, p.o. before predose; type: functional; conditions: route oral; summary of the method: as §1
Rattus norvegicus [3] = assay: Antihypertensive activity in spontaneously hypertensive rats was measured as average blood pressure at 100 mg/kg, p.o. after 4 hours of postdose-1.; type: functional; conditions: route oral; summary of the method: as §1
Rattus norvegicus [4] = assay: Antihypertensive activity in spontaneously hypertensive rats was measured as average blood pressure at 100 mg/kg, po after 24 hours of postdose-2; type: functional; summary of the method: as §1
Rattus norvegicus [5] = assay: Antihypertensive activity in spontaneously hypertensive rats was measured as average blood pressure at 100 mg/kg, p.o. after 24 hours of postdose-1.; type: functional; conditions: route oral; summary of the method: as §1
Rattus norvegicus [6] = assay: Antihypertensive activity in spontaneously hypertensive rats was measured as average blood pressure at 100 mg/kg, p.o. after 4 hours of postdose-1; type: functional; conditions: route oral; summary of the method: as §1
Rattus norvegicus [7] = assay: Antihypertensive activity in spontaneously hypertensive rats was measured as average blood pressure at 25 mg/kg, p.o. after 4 hours of postdose-2; type: functional; conditions: route oral; summary of the method: as §1
Rattus norvegicus [8] = assay: Antihypertensive activity in spontaneously hypertensive rats was measured as average blood pressure at 10 mg/kg, p.o. after 24 hours of postdose-1; type: functional; conditions: route oral; summary of the method: as §1
Rattus norvegicus [9] = assay: Antihypertensive activity in spontaneously hypertensive rats was measured as average blood pressure at 25 mg/kg, p.o. after 24 hours of postdose-2; type: functional; conditions: route oral; summary of the method: as §1
Rattus norvegicus [10] = assay: Antihypertensive activity in spontaneously hypertensive rats was measured as average blood pressure at 10 mg/kg, p.o. after 4 hours of postdose-1.; type: functional; conditions: route oral; summary of the method: as §1
Rattus norvegicus [11] = assay: Antihypertensive activity in spontaneously hypertensive rats was measured as average blood pressure at 25 mg/kg, p.o. after 24 hours of postdose-1; type: functional; conditions: route oral; summary of the method: as §1
Rattus norvegicus [12] = assay: Antihypertensive activity in spontaneously hypertensive rats was measured as average blood pressure at 10 mg/kg, p.o. after 24 hours of postdose-2; type: functional; conditions: route oral; summary of the method: as §1
Rattus norvegicus [13] = assay: Antihypertensive activity in spontaneously hypertensive rats was measured as average blood pressure at 50 mg/kg, p.o. after 4 hours of postdose-2; type: functional; conditions: route oral; summary of the method: as §1
Rattus norvegicus [14] = assay: Antihypertensive activity in spontaneously hypertensive rats was measured as average blood pressure at 25 mg/kg, p.o. before predose; type: functional; conditions: route oral; summary of the method: as §1
Rattus norvegicus [15] = assay: Antihypertensive activity in spontaneously hypertensive rats was measured as average blood pressure at 25 mg/kg, po after 4 hours of postdose-1; type: functional; summary of the method: as §1
Rattus norvegicus [16] = assay: Antihypertensive activity in spontaneously hypertensive rats was measured as average blood pressure at 50 mg/kg, p.o. before predose; type: functional; conditions: route oral; summary of the method: as §1
Rattus norvegicus [17] = assay: Antihypertensive activity in spontaneously hypertensive rats was measured as average blood pressure at 10 mg/kg, p.o. before predose; type: functional; conditions: route oral; summary of the method: as §1
Rattus norvegicus [18] = assay: Antihypertensive activity in spontaneously hypertensive rats was measured as average blood pressure at 50 mg/kg, p.o. after 24 hours of postdose-2; type: functional; conditions: route oral; summary of the method: as §1
Rattus norvegicus [19] = assay: Antihypertensive activity in spontaneously hypertensive rats was measured as average blood pressure at 10 mg/kg, p.o. after 4 hours of postdose-2; type: functional; conditions: route oral; summary of the method: as §1
Rattus norvegicus [20] = assay: Antihypertensive activity in spontaneously hypertensive rats was measured as average blood pressure at 50 mg/kg, p.o. after 4 hours of postdose-1; type: functional; conditions: route oral; summary of the method: as §1
Rattus norvegicus [21] = assay: Antihypertensive activity in spontaneously hypertensive rats was measured as average blood pressure at 50 mg/kg, p.o. after 24 hours of postdose-1; type: functional; conditions: route oral; summary of the method: as §1
Rattus norvegicus [22] = assay: Antihypertensive activity in spontaneously hypertensive rats was measured as average blood pressure at 30 mg/kg, po after 4 hours of postdose-1.; type: functional; summary of the method: as §1
Rattus norvegicus [23] = assay: Antihypertensive activity in spontaneously hypertensive rats was measured as average blood pressure at 30 mg/kg, p.o. after 4 hours of postdose-2; type: functional; conditions: route oral; summary of the method: as §1
Rattus norvegicus [24] = assay: Antihypertensive activity in spontaneously hypertensive rats was measured as average blood pressure at 30 mg/kg, p.o. after 24 hours of postdose-1; type: functional; conditions: route oral; summary of the method: as §1
Rattus norvegicus [25] = assay: Antihypertensive activity in spontaneously hypertensive rats was measured as average blood pressure at 30 mg/kg, p.o. after 24 hours of postdose-2; type: functional; conditions: route oral; summary of the method: as §1
Rattus norvegicus [26] = assay: Antihypertensive activity in spontaneously hypertensive rats was measured as average blood pressure at 30 mg/kg, p.o. before predose; type: functional; conditions: route oral; summary of the method: as §1
Rattus norvegicus [27] = species on record: Rattus norvegicus; assay: Antihypertensive activity in spontaneously hypertensive rats was measured as decrease in heart rate; (-)=decreased heart rate; type: functional, organism-based

N#Cc1c(-c2ccc(Cl)cc2)c(-c2ccc(Cl)cc2)nn(CCCC(=O)O)c1=O
BP (Rattus norvegicus [1]): 175 mmHg
BP (Rattus norvegicus [2]): 215 mmHg
BP (Rattus norvegicus [3]): 202 mmHg
BP (Rattus norvegicus [4]): 180 mmHg
BP (Rattus norvegicus [5]): 204 mmHg

CC(=O)c1c(-c2ccc(F)cc2)c(-c2ccc(F)cc2)nn(CCO)c1=O
BP (Rattus norvegicus [1]): 166 mmHg
BP (Rattus norvegicus [6]): 138 mmHg
BP (Rattus norvegicus [2]): 186 mmHg
BP (Rattus norvegicus [4]): 180 mmHg
BP (Rattus norvegicus [5]): 160 mmHg

CC(=O)c1c(-c2ccc(Cl)cc2)c(-c2ccc(Cl)cc2)nn(CCNC(C)C)c1=O
BP (Rattus norvegicus [1]): 143 mmHg
BP (Rattus norvegicus [2]): 216 mmHg
BP (Rattus norvegicus [3]): 211 mmHg
BP (Rattus norvegicus [4]): 176 mmHg
BP (Rattus norvegicus [5]): 181 mmHg

N#Cc1c(-c2ccc(Cl)cc2)c(-c2ccc(Cl)cc2)nn(CCO)c1=O
BP (Rattus norvegicus [7]): 157 mmHg
BP (Rattus norvegicus [8]): 184 mmHg
BP (Rattus norvegicus [9]): 180 mmHg
BP (Rattus norvegicus [10]): 181 mmHg
BP (Rattus norvegicus [11]): 178 mmHg
BP (Rattus norvegicus [1]): 145 mmHg
BP (Rattus norvegicus [12]): 180 mmHg
BP (Rattus norvegicus [13]): 156 mmHg
BP (Rattus norvegicus [6]): 157 mmHg
BP (Rattus norvegicus [2]): 200 mmHg
BP (Rattus norvegicus [14]): 208 mmHg
BP (Rattus norvegicus [15]): 168 mmHg
BP (Rattus norvegicus [16]): 200 mmHg
BP (Rattus norvegicus [17]): 194 mmHg
BP (Rattus norvegicus [4]): 152 mmHg
BP (Rattus norvegicus [18]): 168 mmHg
BP (Rattus norvegicus [5]): 158 mmHg
BP (Rattus norvegicus [19]): 178 mmHg
BP (Rattus norvegicus [20]): 165 mmHg
BP (Rattus norvegicus [21]): 171 mmHg

CC(=O)c1c(-c2ccc(Cl)cc2)c(-c2ccc(Cl)cc2)nn(CCN2CCOCC2)c1=O
BP (Rattus norvegicus [1]; 100 mg/kg): 199 mmHg and 146 mmHg
BP (Rattus norvegicus [6]): 140 mmHg
BP (Rattus norvegicus [2]; 100 mg/kg): 239 mmHg and 201 mmHg
BP (Rattus norvegicus [3]): 230 mmHg
BP (Rattus norvegicus [4]; 100 mg/kg): 222 mmHg and 177 mmHg
BP (Rattus norvegicus [5]; 100 mg/kg): 201 mmHg and 161 mmHg

CC(=O)c1c(-c2ccc(Cl)cc2)c(-c2ccc(Cl)cc2)nn(C(C)CO)c1=O (configuration not stated)
BP (Rattus norvegicus [1]): 191 mmHg
BP (Rattus norvegicus [6]): 186 mmHg
BP (Rattus norvegicus [2]): 212 mmHg
BP (Rattus norvegicus [4]): 201 mmHg
BP (Rattus norvegicus [5]): 174 mmHg

CC(=O)c1c(-c2ccc(Cl)cc2)c(-c2ccc(Cl)cc2)nn(CCN(C)C)c1=O
BP (Rattus norvegicus [1]): 155 mmHg
BP (Rattus norvegicus [22]): 182 mmHg
BP (Rattus norvegicus [23]): 167 mmHg
BP (Rattus norvegicus [2]): 201 mmHg
BP (Rattus norvegicus [24]): 164 mmHg
BP (Rattus norvegicus [25]): 193 mmHg
BP (Rattus norvegicus [3]): 182 mmHg
BP (Rattus norvegicus [4]): 144 mmHg
BP (Rattus norvegicus [5]): 179 mmHg
BP (Rattus norvegicus [26]): 199 mmHg

CC(=O)NCCn1nc(-c2ccc(Cl)cc2)c(-c2ccc(Cl)cc2)c(C(C)=O)c1=O
BP (Rattus norvegicus [1]): 136 mmHg
BP (Rattus norvegicus [6]): 149 mmHg
BP (Rattus norvegicus [2]): 220 mmHg
BP (Rattus norvegicus [4]): 145 mmHg
BP (Rattus norvegicus [5]): 146 mmHg

C[C@](N)(Cc1ccc(O)c(O)c1)C(=O)O [METHYLDOPA]
BP (Rattus norvegicus [1]): 155 mmHg
BP (Rattus norvegicus [6]): 161 mmHg
BP (Rattus norvegicus [2]): 178 mmHg
BP (Rattus norvegicus [4]): 166 mmHg
BP (Rattus norvegicus [5]): 174 mmHg

CCOC(=O)CCCn1nc(-c2ccc(Cl)cc2)c(-c2ccc(Cl)cc2)c(C(C)=O)c1=O
BP (Rattus norvegicus [1]): 188 mmHg
BP (Rattus norvegicus [2]): 196 mmHg
BP (Rattus norvegicus [3]): 192 mmHg
BP (Rattus norvegicus [4]): 181 mmHg
BP (Rattus norvegicus [5]): 174 mmHg

CC(=O)c1c(-c2ccc(Cl)cc2)c(-c2ccc(Cl)cc2)nn(CCN=C(C)C)c1=O
BP (Rattus norvegicus [8]): 208 mmHg
BP (Rattus norvegicus [10]): 214 mmHg
BP (Rattus norvegicus [1]): 134 mmHg
BP (Rattus norvegicus [12]): 209 mmHg
BP (Rattus norvegicus [22]): 201 mmHg
BP (Rattus norvegicus [23]): 190 mmHg
BP (Rattus norvegicus [2]): 209 mmHg
BP (Rattus norvegicus [24]): 196 mmHg
BP (Rattus norvegicus [17]): 210 mmHg
BP (Rattus norvegicus [25]): 198 mmHg
BP (Rattus norvegicus [3]): 203 mmHg
BP (Rattus norvegicus [4]): 164 mmHg
BP (Rattus norvegicus [5]): 158 mmHg
BP (Rattus norvegicus [19]): 205 mmHg
BP (Rattus norvegicus [26]): 211 mmHg

CC(=O)c1c(-c2ccc(Cl)cc2)c(-c2ccc(Cl)cc2)nn(CCN2CCCC2)c1=O
BP (Rattus norvegicus [8]): 204 mmHg
BP (Rattus norvegicus [10]): 205 mmHg
BP (Rattus norvegicus [1]): 142 mmHg
BP (Rattus norvegicus [12]): 207 mmHg
BP (Rattus norvegicus [22]): 200 mmHg
BP (Rattus norvegicus [6]): 155 mmHg
BP (Rattus norvegicus [23]): 191 mmHg
BP (Rattus norvegicus [2]): 192 mmHg
BP (Rattus norvegicus [24]): 187 mmHg
BP (Rattus norvegicus [17]): 208 mmHg
BP (Rattus norvegicus [25]): 199 mmHg
BP (Rattus norvegicus [4]): 146 mmHg
BP (Rattus norvegicus [5]): 138 mmHg
BP (Rattus norvegicus [27]): inactive
BP (Rattus norvegicus [19]): 202 mmHg
BP (Rattus norvegicus [26]): 212 mmHg

CCOC(=O)N1CCN(CCn2nc(-c3ccc(Cl)cc3)c(-c3ccc(Cl)cc3)c(C(C)=O)c2=O)CC1
BP (Rattus norvegicus [1]): 151 mmHg
BP (Rattus norvegicus [2]): 200 mmHg
BP (Rattus norvegicus [3]): 186 mmHg
BP (Rattus norvegicus [4]): 183 mmHg
BP (Rattus norvegicus [5]): 182 mmHg

CC(=O)c1c(-c2ccc(Cl)cc2)c(-c2ccc(Cl)cc2)nn(CCN(C)C)c1=O.Cl
BP (Rattus norvegicus [1]): 160 mmHg
BP (Rattus norvegicus [2]): 205 mmHg
BP (Rattus norvegicus [3]): 200 mmHg
BP (Rattus norvegicus [4]): 184 mmHg
BP (Rattus norvegicus [5]): 170 mmHg

COCCn1nc(-c2ccc(Cl)cc2)c(-c2ccc(Cl)cc2)c(C(C)=O)c1=O
BP (Rattus norvegicus [1]): 144 mmHg
BP (Rattus norvegicus [6]): 142 mmHg
BP (Rattus norvegicus [2]): 186 mmHg
BP (Rattus norvegicus [4]): 158 mmHg
BP (Rattus norvegicus [5]): 148 mmHg

— ChEMBL document CHEMBL1121371, “Antihypertensive 5,6-diarylpyridazin-3-ones” (1980)
